Compound activity (PubChem)
TPT1 inhibitor: C. albicans TPT1 enzyme inhibition. recombinant caTPT1, FP RNA substrate dephosphorylation. inhibition, % at 5 µM. 300,000 tested, 0.81% active. AID 1962;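 active = inhibition above the mean of all tested compounds plus 3 SD, set per screening campaign, cut at about 24% in these data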
SUMO HTRF inh: blocks human SUMOylation mediated by UBC9; 290,000 tested, 0.36% active; inhibition, % at 35 µM; HTRF SUMOylation assay, SAE1/SAE2 + UBC9, in vitro; AID 2006; in the data active = inhibition above about 50%, passing the limit was not always enough
Target sequence (P63279 whole entry, looked up): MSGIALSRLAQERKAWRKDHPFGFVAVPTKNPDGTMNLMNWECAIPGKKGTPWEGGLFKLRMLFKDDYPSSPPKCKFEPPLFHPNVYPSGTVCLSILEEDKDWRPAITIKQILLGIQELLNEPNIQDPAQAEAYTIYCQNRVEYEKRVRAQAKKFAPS
HNF4A DNA FP: change in binding of human HNF4 alpha to DNA; AID 1224865; 360,000 tested, 0.3% active; HNF4a-FITC DNA binding, fluorescence polarization, 1 h; P41235; activity change, % at 10 µM; in the data active = activity change above about 30%, passing the limit was not always enough
Rpn11 block: inhibitors of human proteasome Rpn11 | AID 588493 | 360,000 tested, 0.59% active | O00487 | calls only at 20 µM | human 26S proteasome, Ub4-pepOG fluorescence polarization; 20S core pre-blocked with epoxomicin;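 active = inhibition at 20 µM, scaled to each plate's controls, above about 33%, limit read from the data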
Target sequence (O00487 whole entry, looked up): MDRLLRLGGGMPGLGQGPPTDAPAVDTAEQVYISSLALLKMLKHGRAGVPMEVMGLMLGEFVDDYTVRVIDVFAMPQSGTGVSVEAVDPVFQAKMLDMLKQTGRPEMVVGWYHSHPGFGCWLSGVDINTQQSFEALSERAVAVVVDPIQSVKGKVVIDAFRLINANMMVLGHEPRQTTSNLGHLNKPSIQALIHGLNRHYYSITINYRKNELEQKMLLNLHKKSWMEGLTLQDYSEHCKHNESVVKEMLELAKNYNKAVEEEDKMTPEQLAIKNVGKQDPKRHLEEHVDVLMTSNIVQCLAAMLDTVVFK
SENP1 FRET inh: blocks the human SENP1 SUMO protease catalytic domain. Q9P0U3. recombinant SENP1 catalytic domain, CyPet-SUMO1-YPet FRET cleavage. inhibition, % at 10 µM. 360,000 tested, 0.21% active. AID 624204;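 active = inhibition at least 30% at 10 µM, raw YFP signal under a set limit, fluorescence ratio 0.5 to 1.5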
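Material – human SENP1 catalytic domain · Input – SENP1 enzyme, 20 pM final · Compound dosing – single concentration of 10 µM compound, 0.5% DMSO final · Timing – enzyme reaction for 50 min at room temperature, dark · Measured by – FRET fluorescence in CFP and YFP emission channels · Control set – no-enzyme wells low, DMSO-plus-enzyme wells high control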
CSN inh: inhibitors of human CSN-mediated cullin deneddylation | Q92905 | Purified CSN, SCF-Nedd8-OG deneddylation, fluorescence polarization | inhibition, % at 12.5 µM | 360,000 tested, 0.38% active | AID 651999;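 active = pattern-corrected inhibition above about 35%, with an unprinted fluorescence ratio check between 0.5 and 1.5, limit read from the data, passing the limit was not always enough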
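Assay system: Purified human Csn5 enzyme expressed in HEK293T cells | Amount: Enzyme 0.24 nM | Measured by: Fluorescence polarization readout | Medium: Tris/NaCl/DTT buffer, pH 7.5 | Compound dosing: One concentration, 12.5 µM, 0.25% DMSO | Times: 90 min incubation of compound, enzyme and substrate at room temperature | Control set: no-enzyme wells high, enzyme-with-substrate wells low | Read-out: % inhibition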
Rpn11 confirm: confirmation of human proteasome Rpn11 inhibitors. shares compounds with Rpn11 block. 1,900 tested, 29% active. purified human 26S proteasome, Ub4-pepOG fluorescence polarization; proteasome pretreated with epoxomicin. inhibition, % at 20 µM
MMP-2 inh: blocks human MMP-2, flagging nonselective RPN11 hits; shares compounds with Rpn11 block; recombinant MMP-2, FRET peptide cleavage fluorescence; inhibition, % at 20 µM; 1,900 tested, 4% active; AID 602330;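 note: human MMP-2 activated beforehand with APMA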
Thrombin inh: counter-screen for RPN11 inhibitors: inhibition of bovine thrombin | shares compounds with Rpn11 block | bovine thrombin cleavage of Ub4-pepOG, fluorescence polarization | inhibition, % at 20 µM | 1,900 tested, 13% active | AID 602333;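 active = mean inhibition at least 40% at 20 µM, or signal 3 deviations below plate average, so some actives read negative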
A number is an active result; - = inactive; . = not tested or not shown; + = active, no number. Sampled rows, rich in hits. Any-hit rate of the full collection: about 1.8%. Cut-off read from the data, not from the text of the source, unless noted: active = inhibition above about 40%; inactive = the rest.

SMILES	TPT1 inhibitor	SUMO HTRF inh	HNF4A DNA FP	Rpn11 block	SENP1 FRET inh	CSN inh	Rpn11 confirm	MMP-2 inh	Thrombin inh
COc1cccc(N(C(=O)c2cccs2)c2nc3ccccc3s2)c1	-	-	-	+	-	-	-	-	-
CCc1ccc2[nH]c(=O)c(CN(Cc3ccccc3OC)Cc3nnnn3Cc3ccco3)cc2c1	-	-	-	+	-	-	-	-	-
Cc1ccc(S(=O)(=O)N2CCN(C(=O)COC(=O)/C=C/c3ccc([N+](=O)[O-])cc3)CC2)c(C)c1	.	.	-	+	-	-	-	-	-
COc1ccc2c(C)nc(Nc3nc(-c4ccccc4)cc(=O)[nH]3)nc2c1	-	-	-	+	-	-	-	-	-
Cc1ccc(NC(=O)CN2C(=O)N/C(=C/c3cc(C)n(-c4cccc(C(=O)O)c4)c3C)C2=O)cc1	.	-	-	-	-	-	.	.	.
CCOc1ccc2nc(S(=O)(=O)NC(=O)C3(C)CCN3C(=O)c3c(C)noc3C)sc2c1 (stereo not given)	.	.	-	-	-	-	.	.	.
CN(CCN(C)C(C)(C)C)C(=O)C(c1ccccc1)c1ccccc1	-	-	-	-	-	-	.	.	.
COc1ccc(/C=C2\SC(=S)N(CC3CCCO3)C2=O)cc1 (stereo not given)	-	-	-	-	-	-	.	.	.
CCN(CC)c1nc2c3c(nc4c(c3c1C#N)CC(=O)N4c1ccc(Cl)cc1)NC(C)=N2	-	-	-	+	-	-	-	-	-
N#Cc1cc(C(=O)c2cc(F)ccc2O)cn(Cc2ccccc2)c1=O	-	-	-	-	-	-	.	.	.
CCCCN(C(=O)c1sc2nc3n(c(=O)c2c1C)CCC3)c1c(N)n(CC(C)C)c(=O)[nH]c1=O	.	.	-	-	-	-	.	.	.
CCOC(=O)C1=C(C)Nc2sc(C(=O)c3ccc(F)cc3)c(N)c2C1c1ccc(C(=O)OC)cc1 (stereo not given)	-	-	-	+	-	-	-	-	-
Cc1cccc(N2CC(C(=O)Nc3cccc(S(=O)(=O)N4CCCCC4)c3)CC2=O)c1C (stereo not given)	.	.	-	-	-	-	.	.	.
CCOc1ccc(C(=O)CCC(=O)N2CCC(C(=O)OC)CC2)cc1	-	-	-	+	-	-	-	-	-
COc1ccc(/C=C/C(=O)c2ccc(C(=O)/C=C/c3ccc(OC)c(OC)c3)cc2)cc1OC	.	-	-	+	-	-	-	-	-
COC(=O)c1cc(Br)c(=O)n(-c2ccc(C(C)=O)cc2)c1	.	-	.	.	.	.	.	.	.
Cc1cc(NC(=O)CN2C(=O)/C(=C/c3cccc(Br)c3)SC2=S)no1	-	-	-	+	-	-	-	-	-
COc1cccc(C(=O)Nc2cccc(-c3ccccc3)c2)c1	-	-	-	+	-	-	-	-	-
CCOC(=O)c1c(C)[nH]c(C(=O)OCC(=O)N(CC(C)C)c2c(N)n(Cc3ccccc3)c(=O)[nH]c2=O)c1C	-	.	-	+	-	-	103.8	-	68.5
N=C1/C(=C\c2ccc(-c3cc(Cl)cc(Cl)c3)o2)C(=O)N=C2SC=C(c3ccccc3)N12	-	-	-	-	-	-	.	.	.
CC(C)c1ccc(NC(=O)COc2nnc(-c3cccs3)c(-c3cccs3)n2)cc1	-	-	-	+	-	-	-	-	-
Cc1ccc(F)cc1NC(=O)CCOc1ccccc1	-	-	-	-	-	-	.	.	.
Cc1cc(N2CCN(c3ccc(C(F)(F)F)cc3[N+](=O)[O-])CC2)c2ccccc2n1	-	-	-	-	-	-	.	.	.
Brc1ccc(C2NCCS2)cc1 (stereo not given)	-	-	-	-	-	-	.	.	.
Fc1ccccc1NC(=S)NN(Cc1ccccc1)c1ccccc1	-	-	37.6	+	-	-	-	45.9	-
